Data set [1] addresses MDR1 (Homo sapiens, UniProt P08183). As to the kind of experiment: NIH MDR1-MDCKI transwell efflux assay. The data set is classed as in vitro ADME.
Data set [2] can be described thus: NHP CSF-to-plasma Kp,uu experiment. The data set is classed as in vivo, cynomolgus monkeys. The conditions noted are these: cynomolgus, cynomolgus monkey, intravenous. In outline: (§1)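 Cynomolgus monkeys (six total) received a three‐compound cassette in 10% captisol in sterile water as a 15 min IV infusion via saphenous or cephalic vein. Plasma (vena cava, K₂EDTA), lumbar CSF after euthanasia, and excised brain were taken from 2 animals per time point at about 17, 30 and 60 min after infusion start. Samples were quantified by LC‐MS/MS after protein precipitation, and Kp,uu was calculated from unbound concentrations.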

The nature of data set [3]: NHP brain-to-plasma Kp,uu experiment. The data set is classed as in vivo, cynomolgus monkeys. Particulars: cynomolgus, cynomolgus monkey, intravenous. The essentials:
as §1

Data set [4] is described as follows: NHP brain-to-plasma and CSF-to-plasma Kp,uu time course experiment. It counts as in vivo, cynomolgus monkeys. Particulars: IV infusion for 15 min. In outline:
as §1

A short description of data set [5]: MDCK A-B passive permeability. It counts as in vitro ADME, canine. Particulars: dog. The essentials:
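MDCKII cells seeded at 60 000 cells/cm² on 1 µm pore transwell inserts and used on day 4. Test compound at 1 µM in HBSS added to donor, with 0.1% BSA in receiver. Donor sampled at 0 min; donor and receiver sampled at 90 min, 37°C, analysed by LC‐MS/MS. Papp = (dQ/dt)/(A×C0). Monolayer integrity confirmed by lucifer yellow A‐B <2%; recovery >70%.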

Data set [6] addresses T1, breast cancer resistance protein (BCRP) (Homo sapiens, UniProt Q9UNQ0).
T1 sequence (Q9UNQ0 1-655): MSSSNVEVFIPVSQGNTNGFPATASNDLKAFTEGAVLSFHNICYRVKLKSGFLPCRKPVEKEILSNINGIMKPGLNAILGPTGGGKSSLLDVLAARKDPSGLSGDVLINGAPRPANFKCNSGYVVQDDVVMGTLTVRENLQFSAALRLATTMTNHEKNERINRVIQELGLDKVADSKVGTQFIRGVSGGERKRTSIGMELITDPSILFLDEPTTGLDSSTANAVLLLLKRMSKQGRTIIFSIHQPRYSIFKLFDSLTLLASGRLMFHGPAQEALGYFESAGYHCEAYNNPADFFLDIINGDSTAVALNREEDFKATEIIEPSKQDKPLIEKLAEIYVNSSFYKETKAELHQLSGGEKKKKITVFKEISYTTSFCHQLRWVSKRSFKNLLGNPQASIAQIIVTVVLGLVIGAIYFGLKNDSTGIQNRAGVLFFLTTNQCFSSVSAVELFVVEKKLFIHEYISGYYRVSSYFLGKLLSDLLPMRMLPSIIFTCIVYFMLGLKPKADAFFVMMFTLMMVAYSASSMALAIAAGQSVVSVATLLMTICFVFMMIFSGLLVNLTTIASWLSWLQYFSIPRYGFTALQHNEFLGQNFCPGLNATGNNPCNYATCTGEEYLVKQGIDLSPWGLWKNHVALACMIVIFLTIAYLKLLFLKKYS
As to the kind of experiment: BCRP transwell efflux ratio. The data set is classed as in vitro ADME. The conditions noted are these: B_A Papp (n = 3) / A_B Papp (n = 3).

A short description of data set [7]: NHP brain tissue binding. It counts as in vitro ADME. Particulars: monkey, brain homogenate. The essentials:
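Brain was homogenized in PBS at 1:3 (w:v) and dialysed against PBS in a rapid equilibrium dialysis device for 18 h at 37°C, 5% CO₂, shaking at 150 rpm. Samples were matrix‐matched, precipitated with acetonitrile containing internal standard, and analysed by LC‐MS/MS. fu = receiver/donor peak‐area ratio, corrected for dilution factor 4.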

MDR1, sequence (P08183 whole entry, the tested form may be a part): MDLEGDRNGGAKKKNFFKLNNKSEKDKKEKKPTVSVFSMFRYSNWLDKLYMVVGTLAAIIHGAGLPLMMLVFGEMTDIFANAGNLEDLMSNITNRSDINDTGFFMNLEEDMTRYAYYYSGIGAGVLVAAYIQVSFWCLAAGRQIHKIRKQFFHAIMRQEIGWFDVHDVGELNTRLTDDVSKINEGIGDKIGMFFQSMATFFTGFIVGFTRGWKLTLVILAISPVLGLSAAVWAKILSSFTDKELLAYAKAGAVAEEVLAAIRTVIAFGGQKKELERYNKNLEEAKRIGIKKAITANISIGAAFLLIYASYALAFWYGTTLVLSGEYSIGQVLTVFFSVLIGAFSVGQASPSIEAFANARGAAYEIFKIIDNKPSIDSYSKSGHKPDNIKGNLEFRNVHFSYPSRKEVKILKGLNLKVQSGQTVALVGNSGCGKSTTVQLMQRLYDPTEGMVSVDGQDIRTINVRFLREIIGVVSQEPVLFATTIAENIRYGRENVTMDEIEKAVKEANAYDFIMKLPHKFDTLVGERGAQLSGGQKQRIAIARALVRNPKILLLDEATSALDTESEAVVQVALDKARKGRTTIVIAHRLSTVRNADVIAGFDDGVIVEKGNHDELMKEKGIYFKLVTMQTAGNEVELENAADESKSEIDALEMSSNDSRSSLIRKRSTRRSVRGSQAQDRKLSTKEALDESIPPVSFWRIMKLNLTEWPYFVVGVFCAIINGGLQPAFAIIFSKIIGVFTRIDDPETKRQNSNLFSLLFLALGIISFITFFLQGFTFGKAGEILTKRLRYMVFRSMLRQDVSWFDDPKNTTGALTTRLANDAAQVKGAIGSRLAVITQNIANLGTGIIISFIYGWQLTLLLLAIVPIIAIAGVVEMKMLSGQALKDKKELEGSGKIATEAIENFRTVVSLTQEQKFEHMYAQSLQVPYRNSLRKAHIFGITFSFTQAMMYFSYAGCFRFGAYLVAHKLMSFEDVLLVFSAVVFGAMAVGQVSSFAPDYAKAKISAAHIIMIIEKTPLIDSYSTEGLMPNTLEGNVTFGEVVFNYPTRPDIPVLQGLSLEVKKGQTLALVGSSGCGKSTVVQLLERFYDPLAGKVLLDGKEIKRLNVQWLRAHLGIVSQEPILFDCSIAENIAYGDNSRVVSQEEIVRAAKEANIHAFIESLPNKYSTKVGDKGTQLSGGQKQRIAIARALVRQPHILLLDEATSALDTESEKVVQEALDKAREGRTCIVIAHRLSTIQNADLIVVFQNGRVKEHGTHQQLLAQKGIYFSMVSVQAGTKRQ

`C=C[C@H]1C[N@@]2CC[C@H]1C[C@@H]2[C@@H](O)c1ccnc2ccc(OC)cc12` [quinidine]: in data set [1] (NIH MDR1-MDCKI vs internal MDR1-MDCKII), the “ER in NIH MDR1 assay relative to current MDR1 assay” value is listed as “more than 10 fold”.
Consider `Cc1cc(=O)n(-c2ccccc2)n1C` [Antipyrine], for which, in data set [2], the Kp uu at 1 h is 1. Further, the Kp uu in data set [3] amounted to 0.96. Also, in data set [1] (ER of 3 as cutoff to classify substrates), the MDR1/BCRP substrate classification result is “no MDR1/BCRP efflux transporter interactions”. For the same compound, the efflux ratio at 90 min, 1 µM in data set [1] (human, MDCK-MDR1) was 1. In addition, in data set [4], the “Time for unbound brain concentration to reach equilibrium with unbound plasma concentration” value is on record as at most 15 min. Also, the “Time for lumbar CSF to equilibrate with plasma” value in data set [4] (lumbar CSF) is listed as ~ 1 h. Besides, in data set [5], the apical-to-basolateral permeability (Papp A→B) at 90 min, 1 µM came to 32.8 ± 9 ×10⁻⁶ cm/s. The “BCRP ER” value in data set [6] is reported as 0.9. This compound also gave a fraction unbound at 18 h in data set [7] of around 1.

By efflux ratio is commonly meant the permeability from basolateral to apical divided by that in the opposite direction, in the common usage. In general, Papp A→B refers to the apparent permeability from the apical to the basolateral side of a cell layer. Low values mean slow passage, high ones fast passage. The fraction unbound is free concentration divided by total concentration.

(Values after publication PMC8929335 (Pharmacology Research & Perspectives, 2022).)
